Results taken from ChEMBL document CHEMBL5724801, “EUbOPEN Chemogenomics Library - Multiplex” (2024).
Where “and” joins values, the source holds several entries; their conditions need not be identical. Equal entries are not always repeated.

Test system: Fibroblast
Test: Multiplex assay against human fibroblast
Format: toxicity, cell-based
How it was run: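 With compound added, live cells were imaged on a CQ1 microscope at 37°C and 5% CO2; staining with Hoechst33342, BioTracker Green Microtubule Cytoskeleton Dye, MitoTracker Red and Annexin V Alexa Fluor 680 had been done at seeding. The CellPathfinder machine-learning gating scheme split cells into Hoechst high-intensity objects or normal cells, normal cells into healthy, pyknosed or fragmented nuclei, and pyknosed cells into mitotic or apoptotic. The tubulin, mitochondrial-mass and membrane-permeability phenotypes are per cents of healthy-nucleus cells.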

[1] = 12 h, 1 µM, compound concentration 1 uM
[2] = 12 h, 10 µM, compound concentration 10 uM
[3] = 24 h, 1 µM, compound concentration 1 uM
[4] = 24 h, 10 µM, compound concentration 10 uM
[5] = 48 h, 1 µM, compound concentration 1 uM
[6] = 48 h, 10 µM, compound concentration 10 uM

CC[C@H]1OC(=O)[C@H](C)[C@@H](O[C@H]2C[C@@](C)(OC)[C@@H](O)[C@H](C)O2)[C@H](C)[C@@H](O[C@@H]2O[C@H](C)C[C@H](N(C)C)[C@H]2O)[C@@]2(C)CC(C)=C(O2)[C@H](C)[C@@H](O)[C@]1(C)O
Population Apoptotic (%) [1]: 37% and 46% | Population Fragmented Nuclei (%) [1]: 13% and 23% | Population Healthy Nuclei (%) [1]: 72% and 57% | Population Hoechst High Intensity Objects (%) [1]: 2% and 3% | Population Membrane Permeable-Phenotype (%) [1]: 0% and 9% | Population Mitochondria Different-Phenotype (%) [1]: 8% and 6% | Population Mitotic Cells (%) [1]: 62% and 53% | Population Normal (%) [1]: 97% and 96% | Population Pyknosed Nuclei (%) [1]: 13% and 18% | Population Tubulin-Different-Phenotype (%) [1]: 40% and 53% | Total Cell Count [1]: 176 and 170 | Population Apoptotic (%) [2]: 48% and 40% | Population Fragmented Nuclei (%) [2]: 24% and 41% | Population Healthy Nuclei (%) [2]: 63% and 33% | Population Hoechst High Intensity Objects (%) [2]: 3% and 4% | Population Membrane Permeable-Phenotype (%) [2]: 0% and 14% | Population Mitochondria Different-Phenotype (%) [2]: 25% and 11% | Population Mitotic Cells (%) [2]: 52% and 59% | Population Normal (%) [2]: 96% and 95% | Population Pyknosed Nuclei (%) [2]: 12% and 25% | Population Tubulin-Different-Phenotype (%) [2]: 86% and 73% | Total Cell Count [2]: 205 and 133 | Population Apoptotic (%) [3]: 52% and 46% | Population Fragmented Nuclei (%) [3]: 18% and 29% | Population Healthy Nuclei (%) [3]: 69% and 52% | Population Hoechst High Intensity Objects (%) [3]: 4% and 3% | Population Membrane Permeable-Phenotype (%) [3]: 0% and 7% | Population Mitochondria Different-Phenotype (%) [3]: 7% and 5% | Population Mitotic Cells (%) [3]: 47% and 53% | Population Normal (%) [3]: 95% and 96% | Population Pyknosed Nuclei (%) [3]: 12% and 17% | Population Tubulin-Different-Phenotype (%) [3]: 45% and 36% | Total Cell Count [3]: 173 and 176 | Population Apoptotic (%) [4]: 52% and 46% | Population Fragmented Nuclei (%) [4]: 22% and 40% | Population Healthy Nuclei (%) [4]: 69% and 39% | Population Hoechst High Intensity Objects (%) [4]: 2% and 1% | Population Membrane Permeable-Phenotype (%) [4]: 0% and 8% | Population Mitotic Cells (%) [4]: 47% and 53% | Population Normal (%) [4]: 97% and 98% | Population Pyknosed Nuclei (%) [4]: 8% and 20% | Population Tubulin-Different-Phenotype (%) [4]: 89% and 81% | Total Cell Count [4]: 199 and 127 | Population Apoptotic (%) [5]: 55% and 56% | Population Fragmented Nuclei (%) [5]: 17% and 32% | Population Healthy Nuclei (%) [5]: 71% and 54% | Population Hoechst High Intensity Objects (%) [5]: 3% and 2% | Population Membrane Permeable-Phenotype (%) [5]: 0% and 7% | Population Mitochondria Different-Phenotype (%) [5]: 9% and 5% | Population Mitotic Cells (%) [5]: 44% and 43% | Population Normal (%) [5]: 96% and 97% | Population Pyknosed Nuclei (%) [5]: 11% and 13% | Population Tubulin-Different-Phenotype (%) [5]: 57% and 56% | Total Cell Count [5]: 168 and 173 | Population Apoptotic (%) [6]: 84% and 58% | Population Fragmented Nuclei (%) [6]: 24% and 43% | Population Healthy Nuclei (%) [6]: 68% and 47% | Population Hoechst High Intensity Objects (%) [6]: 8% and 7% | Population Membrane Permeable-Phenotype (%) [6]: 0% and 6% | Population Mitotic Cells (%) [6]: 15% and 41% | Population Normal (%) [6]: 91% and 92% | Population Pyknosed Nuclei (%) [6]: 6% and 9% | Population Tubulin-Different-Phenotype (%) [6]: 91% and 78% | Total Cell Count [6]: 216 and 139
